Measured values from different studies.

SMILES	species	matrix	route	dose	notes	Tmax
C[C@@H](Nc1cc(F)cc(F)c1)c1cc(C(=O)N(C)C)cc2c(=O)cc(N3CCOCC3)oc12	human	plasma	oral	120 mg	single dose, patients	2 h
COc1ccc([C@@H]2CN(C(=O)[C@@H](O)CO)C[C@@]2(C)[C@@H](C)O)cc1OC1CN(c2ccc(C)cn2)C1	human	plasma	oral	0.1 mg	single dose, healthy volunteers	1 h
CC(C)[C@](O)(c1ccc2cc(OC(F)F)c(OC(F)F)cc2c1)c1c[nH]nn1	female human	plasma	oral	600 mg	single dose	2.5 h
CCO[C@H]1CCN(Cc2c(OC)cc(C)c3[nH]ccc23)[C@H](c2ccc(C(=O)O)cc2)C1	human	plasma	oral	50 mg	multiple doses, twice daily, patients	2 h
CC(C)(O)c1ccccc1-c1ccc2[nH]c(/C=C/c3ccc(C(F)(F)F)cc3)nc2c1	male human	plasma	oral	5 mg	single dose, fasted	3.95 h
COc1cc(N2CCC(N3CCN(C)CC3)CC2)ccc1Nc1ncnc(Nc2ccccc2S(=O)(=O)C(C)C)n1	human	plasma	oral	200 mg	multiple doses, patients	2.96 h
C/C(=C\c1csc(C)n1)[C@@H]1C[C@@H]2O[C@]2(C)CCC[C@H](C)[C@H](O)[C@@H](C)C(=O)C(C)(C)[C@@H](O)CC(=O)N1	human	plasma	intravenous	20 mg/m²	patients	1 h
CC(C)(Sc1ccncc1-c1ccc(C#N)c2ccccc12)C(=O)O	male human	plasma	oral	20 mg	single dose, fasted, healthy volunteers	0.5 h
Cc1nc(NC(=O)N2CCC[C@H]2C(N)=O)sc1-c1ccnc(C(C)(C)C(F)(F)F)c1	human	plasma	oral	270 mg	patients	2.02 h
Cn1cc(-c2ccc(S(=O)(=O)[C@@H]3C[C@@H](C(=O)NC4(C#N)CC4)N(C(=O)C4(C(F)(F)F)CC4)C3)c(C(F)(F)F)c2)cn1	human	plasma	oral	3 mg	single dose, fasted, healthy volunteers	5 h
O=C(O)C[C@H](O)C[C@H](O)/C=C/c1c(C2CC2)nc2ccccc2c1-c1ccc(F)cc1	human	plasma	oral	2 mg	single dose, fed, healthy volunteers, tablet	1.13 h
C#C[C@]1(COP(=O)(O)OP(=O)(O)OP(=O)(O)O)O[C@@H](n2cnc3c(N)nc(F)nc32)C[C@@H]1O	human	plasma	oral	15 mg	single dose	6 h
CC(C)(C)OC[C@@H]1C(=O)NCCN1C(=O)C[C@H](N)Cc1cc(F)c(F)cc1F	male human	plasma	oral	5 mg	multiple doses, steady state	2 h
Nc1cc(C(F)(F)F)c(-c2cc(N3CCOCC3)nc(N3CCOCC3)n2)cn1	human	plasma	oral	100 mg/day	patients	1.5 h
C[C@@]1(c2cc(NC(=O)c3ccc(C#N)cn3)ccc2F)C=CSC(N)=N1	male human	plasma	oral	1 mg	single dose	0.75 h
CS(=O)(=O)CCC#N	human	plasma	oral	1000 mg	multiple doses, once daily	2 h
CCCCOC(=O)N1CCN(C(=O)[C@H](CP(=O)(O)O)NC(=O)c2cc(N3CC[C@H](OC)C3)nc(-c3ccccc3)n2)CC1	human	plasma	subcutaneous	16 mg	single dose	0.733 h
COc1ccc(Oc2cc(N(C)CCOc3ccc(CC4SC(=O)NC4=O)cc3)ncn2)cc1 (stereo not shown)	male human	plasma	oral	0.5 mg	multiple doses, once daily, steady state	0.67 h
CCc1nc(C(N)=O)c(Nc2ccc(N3CCC(N4CCN(C)CC4)CC3)c(OC)c2)nc1NC1CCOCC1	human	plasma	oral	120 mg	multiple doses, patients	3.03 h
O=C(Nc1c(Cl)cncc1Cl)c1ccc(OC(F)F)c(OCC2CC2)c1	human	plasma	oral	0.25 mg	single dose	0.75 h
C=CC(=O)N(C)CCOc1c(N)ncnc1-c1cc(F)cc(NC(=O)c2ccc(C3CC3)cc2F)c1C	human	blood	oral	15 mg	single dose, healthy volunteers	0.5 h
CO[C@@H]1[C@H](OC(=O)N2CC(CCN3CCOCC3)C2)CC[C@]2(CO2)[C@H]1[C@@]1(C)O[C@@H]1CC=C(C)C	human	plasma	subcutaneous	0.2 mg	single dose, healthy volunteers	0.28 h
CCc1nc2c(C)cc(N3CCN(CC(=O)N4CC(O)C4)CC3)cn2c1N(C)c1nc(-c2ccc(F)cc2)c(C#N)s1	human	plasma	oral	1500 mg	fed, healthy volunteers	2 h
CC(C)n1cc(C#N)c2cc(-n3cc(C(=O)O)cn3)ccc21	human	plasma	oral	50 mg	single dose, fasted, healthy volunteers	3 h
c1cnc2ccc(Nc3nc(NC4CC4)c4nc[nH]c4n3)cc2c1	human	plasma	oral	800 mg/m²	patients	5 h
CCOc1cc2ncc(C#N)c(Nc3ccc(OCc4ccccn4)c(Cl)c3)c2cc1NC(=O)/C=C/[C@H]1CCCN1C	human	plasma	oral	80 mg	single dose	4.98 h
NS(=O)(=O)NCCNc1nonc1C(=NO)Nc1ccc(F)c(Br)c1	human	plasma	oral	400 mg	multiple doses, twice daily, steady state, patients	2 h
Oc1cc(O)c2c(c1)O[C@@H](c1ccc(O)c(O)c1)[C@@H](O)C2	human	plasma	oral	10 mg	single dose	1 h
